The target of one series is Cytochrome P450 3A4 (Homo sapiens, UniProt P08684). Description: Inhibition of CYP3A4 activity in human liver microsomes using nifedipine as a substrate by LC/MS analysis. It is filed as ADME. (In general: Liver microsomes are a subcellular fraction often used to study metabolism.)
Series [1] deals with Methionine aminopeptidase 2 (Homo sapiens) (UniProt P50579). Put plainly: Inhibition of human MetAP2 assessed as remaining enzyme activity after 8 hrs. More on the design: concentration or dose not given beside the values. The essentials: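 The hMetAP2 assay follows the fraction of active enzyme remaining during an 8 h incubation with inhibitor, relative to an enzyme-only control.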
Sequence of Methionine aminopeptidase 2 (Homo sapiens) (P50579 2-478 limits assumed): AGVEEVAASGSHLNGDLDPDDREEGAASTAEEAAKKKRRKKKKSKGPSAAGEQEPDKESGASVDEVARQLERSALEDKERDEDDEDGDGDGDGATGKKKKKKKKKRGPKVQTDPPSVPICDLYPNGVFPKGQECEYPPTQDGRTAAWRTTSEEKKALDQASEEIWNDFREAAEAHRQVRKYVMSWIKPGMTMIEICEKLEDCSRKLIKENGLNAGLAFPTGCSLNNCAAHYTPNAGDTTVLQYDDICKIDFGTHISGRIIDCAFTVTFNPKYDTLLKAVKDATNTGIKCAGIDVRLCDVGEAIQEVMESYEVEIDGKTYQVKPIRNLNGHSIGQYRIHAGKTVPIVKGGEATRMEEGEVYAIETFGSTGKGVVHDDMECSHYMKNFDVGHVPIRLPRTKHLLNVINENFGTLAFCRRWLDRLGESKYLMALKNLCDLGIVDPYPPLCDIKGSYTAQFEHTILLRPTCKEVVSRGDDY

A short description of series [2]: Tmax in non-Hodgkin lymphoma patient at 15 mg, po alternate days for 21 days. The class given is ADME, organism-based. As to conditions: human, in vivo. Put shortly: (§1)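 Non-Hodgkin lymphoma patients given oral capsules every other day for 21 days. Plasma sampled predose and at 15, 30 min and 1, 2, 3, 4, 6, 8, 24, 48 h after the first dose. Protein precipitated, extract reconstituted, parent and metabolites quantified by validated LC-MS/MS. CL/F and Vss/F derived from the administered dose.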

Series [3] can be described thus: AUC (0 to infinity) in non-Hodgkin lymphoma patient at 15 mg, po alternate days for 21 days. More on the design: dose 15 mg, route oral, time infinity. As to conditions: human, in vivo. The class given is ADME, organism-based. The essentials: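 Oral PPI-2458 given every other day to lymphoma patients. Plasma sampled pre-dose and at 15 min, 30 min, 1, 2, 3, 4, 6, 8, 24 and 48 h after the first dose. Parent and metabolites were measured by LC-MS/MS after protein precipitation, evaporation and reconstitution. CL/F was computed only for parent and summed analytes. For metabolites, t1/2 is an apparent first-phase value.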

Series [4] in a line: Oral steady-state volume of distribution in non-Hodgkin lymphoma patient at 15 mg, po alternate days for 21 days. The class given is ADME, organism-based. As to conditions: human, in vivo, read-out: Vss/F. The essentials: as §1
A further series has as its system Liver. Put plainly: Metabolic stability in rat liver S9 fraction assessed as retention time of glutathione conjugate at 5 mM by LC/MS analysis. The class given is ADME, subcellular. As to conditions: s9, 5000 µM.
A short description of series [5]: Metabolic stability in monkey liver microsomes assessed as retention time of ((3R,4S,5S,6R)-4-((2R,3R)-3-(((R)-3,3-dimethyloxiran-2-yl)methyl)-2-methyloxiran-2-yl)-5-methoxy-1-oxaspiro[2.5]octan-6-yl ((R)-1-amino-3-methyl-1-oxobutan-2-yl)carbamate) at 5 mM by LC/MS analysis. As to conditions: rhesus monkey, 5000 µM. The class given is ADME, Macaca mulatta. The essentials:
(§2)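 Liver microsomes (pooled male/female) in 100 mM KPO4 pH 7.4 with PPI-2458 (5 mM stock), pre-incubated 5 min at 37°C, then 10 mM NADPH added; 20 min at 37°C with shaking. Time-zero and no-NADPH controls. Quenched with CH3CN; supernatant dried and redissolved in water. Analysed by LC-MS, ESI+ full scan 300–800 amu, C18 column, 10→50% B gradient.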

Series [6] concerns Rattus norvegicus. Description: Inhibition of MetAP2 level in Sprague-Dawley rat lymph nodes assessed as free enzyme level at 3 mg/kg, po by ELISA. More on the design: dose 3 mg/kg. It is filed as functional, organism-based. Put shortly:
(§3)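 Male Sprague-Dawley rats (200-225 g, n=3 per group) were dosed once IV at 0.3 mg/kg or PO at 0.3 or 3.0 mg/kg, in 11% HPCD in water. Blood, liver, lung, thymus and pooled non-mesenteric lymph nodes were taken at ~24 h and lysed or homogenized with NP-40. Free MetAP2 was measured by ELISA and expressed as % of vehicle.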
(In general: In an ELISA, binding on a coated surface is turned into a signal by an enzyme label.)

The test system of series [7] is Rattus norvegicus. Put plainly: Inhibition of MetAP2 level in Sprague-Dawley rat thymus assessed as free enzyme level at 3 mg/kg, po by ELISA. It is filed as functional, organism-based. On the set-up: dose 3 mg/kg. The essentials:
as §3

The next series relates to Liver microsome. Description: Metabolic stability in rat liver microsomes assessed as retention time of ((3R,4S,5S,6R)-4-((2R,3R)-3-(((R)-3,3-dimethyloxiran-2-yl)methyl)-2-methyloxiran-2-yl)-5-methoxy-1-oxaspiro[2.5]octan-6-yl ((R)-1-amino-3-methyl-1-oxobutan-2-yl)carbamate) at 5 mM by LC/MS analysis. It is filed as ADME. To be noted: 5000 µM. Put shortly: as §2
In series [8] the test system is CYP3A5 (Homo sapiens). Description: Ratio of Vmax to Km for human recombinant CYP3A5 assessed as ((3R,4S,5S,6R)-5-methoxy-4-((2R,3R)-2-methyl-3-(3-methylbut-2-en-1-yl)oxiran-2-yl)-1-oxaspiro[2.5]octan-6-yl ((R)-1-amino-3-hydroxy-3-methyl-1-oxobutan-2-yl)carbamate) formation. As to conditions: recombinant enzyme.
The test system of series [9] is CYP3A4 (Homo sapiens). Description: Ratio of Vmax to Km for human recombinant CYP3A4 assessed as ((3R,4S,5S,6R)-4-((2R,3R)-3-(((R)-3,3-dimethyloxiran-2-yl)methyl)-2-methyloxiran-2-yl)-5-methoxy-1-oxaspiro[2.5]octan-6-yl ((R)-1-amino-3-methyl-1-oxobutan-2-yl)carbamate) formation. To be noted: recombinant enzyme.
For series [10], the system named is CYP3A4 (Homo sapiens). Description: Activity of human recombinant CYP3A4 assessed as ((3R,4S,5S,6R)-5-methoxy-4-((2R,3R)-2-methyl-3-(3-methylbut-2-en-1-yl)oxiran-2-yl)-1-oxaspiro[2.5]octan-6-yl ((R)-1-amino-3-hydroxy-3-methyl-1-oxobutan-2-yl)carbamate) formation per pmol of enzyme.
Series [11] relates to CYP3A5 (Homo sapiens). Put plainly: Activity of human recombinant CYP3A5 assessed as ((3R,4S,5S,6R)-5-methoxy-4-((2R,3R)-2-methyl-3-(3-methylbut-2-en-1-yl)oxiran-2-yl)-1-oxaspiro[2.5]octan-6-yl ((R)-1-amino-3-hydroxy-3-methyl-1-oxobutan-2-yl)carbamate) formation per pmol of enzyme.
Series [12] deals with CYP3A4 (Homo sapiens). Description: Activity of human recombinant CYP3A4 assessed as ((3R,4S,5S,6R)-4-((2R,3R)-3-(((S)-3,3-dimethyloxiran-2-yl)methyl)-2-methyloxiran-2-yl)-5-methoxy-1-oxaspiro[2.5]octan-6-yl ((R)-1-amino-3-methyl-1-oxobutan-2-yl)carbamate) formation per pmol of enzyme.
Series [13] relates to CYP3A5 (Homo sapiens). Put plainly: Activity of human recombinant CYP3A5 assessed as ((3R,4S,5S,6R)-4-((2R,3R)-3-(((S)-3,3-dimethyloxiran-2-yl)methyl)-2-methyloxiran-2-yl)-5-methoxy-1-oxaspiro[2.5]octan-6-yl ((R)-1-amino-3-methyl-1-oxobutan-2-yl)carbamate) formation per pmol of enzyme.

The source of these data is ChEMBL document CHEMBL3526018, “Metabolites of PPI-2458, a selective, irreversible inhibitor of methionine aminopeptidase-2: structure determination and in vivo activity” (Drug Metab Dispos, 2013).

The structures appear in SMILES notation. pKi: −log10 of the molar value. Active and inactive are the calls of the source. The rule behind the calls is not given here.

Usually pKi stands for −log10 of the Ki, conventionally taken in molar units. As a reminder, the Tmax is the time from dosing to the highest level. One may read the AUC(0-inf) as total exposure, with the tail of the curve extrapolated. A word on the Vmax: it is the rate approached at saturating substrate.

Sequence of Cytochrome P450 3A4 (P08684 whole entry): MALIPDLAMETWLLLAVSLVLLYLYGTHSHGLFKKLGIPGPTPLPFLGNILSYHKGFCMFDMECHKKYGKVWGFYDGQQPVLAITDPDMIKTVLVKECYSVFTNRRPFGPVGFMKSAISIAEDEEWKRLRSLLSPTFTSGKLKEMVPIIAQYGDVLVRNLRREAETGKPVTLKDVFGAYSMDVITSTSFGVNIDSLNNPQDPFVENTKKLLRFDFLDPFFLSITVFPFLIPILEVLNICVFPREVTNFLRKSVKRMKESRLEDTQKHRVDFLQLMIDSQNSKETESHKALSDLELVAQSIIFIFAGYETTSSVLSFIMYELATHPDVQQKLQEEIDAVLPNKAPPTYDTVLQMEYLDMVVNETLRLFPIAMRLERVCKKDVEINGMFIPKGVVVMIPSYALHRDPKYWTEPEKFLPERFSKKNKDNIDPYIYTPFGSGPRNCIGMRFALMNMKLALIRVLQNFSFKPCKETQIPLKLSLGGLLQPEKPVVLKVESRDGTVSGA

`CO[C@@H]1[C@H](OC(=O)N[C@@H](C(N)=O)C(C)C)CC[C@]2(CO2)[C@H]1[C@@]1(C)O[C@@H]1CC=C(C)C` [PPI-2458] had a pKi on Cytochrome P450 3A4 of 3.39. In series [1], the Activity is 2.8%. Moreover, the Tmax in series [2] worked out at 36 min. In series [3], the AUC(0-inf) amounted to 44.1 ng·h/mL. In addition, the Vd/F in [4] is 415 L. The Retention_time with Liver amounted to 20.8 min. Besides, the Drug metabolism result (in series [5]; in the series on Liver microsome) was “metabolite_detected” in each case. Besides, the inhibition entry in the series with Rattus norvegicus [6] and with Rattus norvegicus [7] was “Active” in each case. Further, the Vmax/Km was 0.09 µL/min in the series with CYP3A5 (Homo sapiens) [8] and 0.16 µL/min in the series with CYP3A4 (Homo sapiens) [9]. Further, the Vmax with CYP3A4 (Homo sapiens) [10] is reported as 0.51 pmol/min; in the series with CYP3A5 (Homo sapiens) [11] it was 1.58 pmol/min; in the series on CYP3A4 (Homo sapiens) [12] it was 2.97 pmol/min; in the series on CYP3A5 (Homo sapiens) [13] it was 1.42 pmol/min.
